Paper PMC6334763 (Archives of biochemistry and biophysics, 2018)
Where two headings read alike, the source gives them in different places. One block for each molecule: values may come before it.

How the values were obtained:
Bm-iAANAT3 [1] = molecular target: T1, Bm-iAANAT3 (Bombyx mori, UniProt D7EZJ9); assay: Steady-state kinetic characterization with Ellman's reagent; format: biochemical; details: for kcat: 300 mM Tris pH 8.0
Bm-iAANAT3 [2] = molecular target: T1, Bm-iAANAT3; assay: Dead-end and product inhibition analysis; format: biochemical; details: for inhibition pattern vs. acetyl-CoA: acetyl-CoA varied, tryptamine fixed; for inhibition pattern vs. tryptamine: tryptamine varied, acetyl-CoA fixed
How it was run: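 Same Ni-purified Bm-iAANAT3. Initial velocities were measured at several fixed inhibitor levels: oleoyl-CoA at 0, 250 and 500 nM; tyrosol at 0, 150 and 300 μM. In one series, tryptamine was held at 100 μM while acetyl-CoA was varied at 10, 25, 50 and 100 μM. In the other, acetyl-CoA was held at 100 μM while tryptamine was varied at 50, 100, 150 and 300 μM.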

Bm-iAANAT3 [3] = molecular target: T1, Bm-iAANAT3; details: cited from earlier work
Bm-iAANAT3 [4] = molecular target: T1, Bm-iAANAT3; assay: Activity-based substrate screening; format: biochemical; details: rate of CoA-SH release above enzyme-independent acyl-CoA hydrolysis
How it was run: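 Enzyme: Bm-iAANAT3 expressed from pET28a in E. coli BL-21(DE3), induced with 1.0 mM IPTG for 4 h at 37°C, and Ni-chelate purified. Acetyl-CoA or oleoyl-CoA at 500 μM was tested separately against pooled amines, each at 20 mM or 60 mM, in 300 mM Tris pH 8.0 with 150 μM DTNB. Initial rates came from CoA release at 412 nm (ε₄₁₂ = 13,600 M⁻¹ cm⁻¹), minus background thioester hydrolysis.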

[5] = molecular target: T2, E27A mutant of Bm-iAANAT3 (Bombyx mori, UniProt D7EZJ9, E27A); assay: Steady-state kinetic constants of the E27A mutant; format: biochemical; details: E27A mutant compared with wild-type Bm-iAANAT3
T2 sequence (D7EZJ9 1-213 E27A): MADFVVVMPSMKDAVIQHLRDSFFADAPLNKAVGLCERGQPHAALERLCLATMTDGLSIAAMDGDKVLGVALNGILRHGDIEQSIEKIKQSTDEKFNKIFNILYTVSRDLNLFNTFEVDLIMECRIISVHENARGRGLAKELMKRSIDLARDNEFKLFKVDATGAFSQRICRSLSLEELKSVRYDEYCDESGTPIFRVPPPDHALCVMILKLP

[6] = substrate: CC(=O)SCCNC(=O)CCNC(=O)[C@H](O)C(C)(C)COP(=O)(O)OP(=O)(O)OC[C@H]1O[C@@H](n2cnc3c(N)ncnc32)[C@H](O)[C@@H]1OP(=O)(O)O; assay: Steady-state kinetic constants of the E27A mutant; format: biochemical, Bombyx mori; details: other: E27A mutant; named substrate varied; pH 8.0
[7] = substrate: NCCc1c[nH]c2ccccc12; assay: Steady-state kinetic constants of the E27A mutant; format: biochemical, Bombyx mori; details: other: E27A mutant; named substrate varied; pH 8.0
[8] = acyl-CoA substrate varied, 8.0 mM tryptamine, 22°C
[9] = amine substrate varied, 500 μM acetyl-CoA, 22°C
[10] = amine substrate varied, 500 μM acetyl-CoA, 22°C, 300 mM Tris pH 8.0, 150 μM DTNB
[11] = binding to free Bm-iAANAT3, ITC and/or NMR

kcat (Bm-iAANAT3 [1]; [8]): 0.05 ± 0.004 s⁻¹
Molecule: CCCCCCCCCC(=O)SCCNC(=O)CCNC(=O)[C@H](O)C(C)(C)COP(=O)(O)OP(=O)(O)OC[C@H]1O[C@@H](n2cnc3c(N)ncnc32)[C@H](O)[C@@H]1OP(=O)(O)O [decanoyl-CoA]

kcat (Bm-iAANAT3 [1]; [9]): 55 ± 1.1 s⁻¹
Km (Bm-iAANAT3 [1]; [10]): 0.33 ± 0.023 mM
Molecule: NCCc1ccc(O)c(O)c1 [Dopamine]

kcat (Bm-iAANAT3 [1]; [8]): 1.3 ± 0.01 s⁻¹
Molecule: CCCCCC(=O)SCCNC(=O)CCNC(=O)C(O)C(C)(C)COP(=O)(O)OP(=O)(O)OC[C@H]1O[C@@H](n2cnc3c(N)ncnc32)[C@H](O)[C@@H]1OP(=O)(O)O (stereo partly shown) [hexanoyl-CoA]

kcat (Bm-iAANAT3 [1]; [9]): 33 ± 0.68 s⁻¹
Km (Bm-iAANAT3 [1]; [10]): 1.7 ± 0.098 mM
Km (Bm-iAANAT3 [1]; amine substrate, as given in the text in mM, 500 μM acetyl-CoA): 1.7 ± 0.1 mM
Molecule: NCCc1c[nH]cn1 [Histamine]

kcat (Bm-iAANAT3 [1]; [9]): 27 ± 0.6 s⁻¹
Km (Bm-iAANAT3 [1]; [10]): 0.063 ± 0.0067 mM
Molecule: NCCc1ccc(O)cc1 [Tyramine]

Molecule: CC(=O)NCCc1c[nH]c2ccccc12 [N-acetyltryptamine]
inhibition pattern vs. acetyl-CoA (Bm-iAANAT3 [2]): competitive
inhibition pattern vs. tryptamine (Bm-iAANAT3 [2]): noncompetitive
effect of added CoA-SH on binding (Bm-iAANAT3 [3]; addition of CoA-SH): not affected
effect of added acetyl-CoA on binding (Bm-iAANAT3 [3]; addition of acetyl-CoA): eliminated
Kd (Bm-iAANAT3 [3]; [11]): 12 ± 3 µM

kcat (Bm-iAANAT3 [1]; [8]): 64 ± 0.7 s⁻¹
Molecule: CC(=O)SCCNC(=O)CCNC(=O)[C@H](O)C(C)(C)COP(=O)(O)OP(=O)(O)OC[C@H]1O[C@@H](n2cnc3c(N)ncnc32)[C@H](O)[C@@H]1OP(=O)(O)O [acetyl-CoA]
Kd (Bm-iAANAT3 [3]; [11]): 0.7 µM

substrate activity as acyl-CoA donor (Bm-iAANAT3 [4]): no initial velocity increase
inhibition pattern vs. acetyl-CoA (Bm-iAANAT3 [2]): competitive
Ki (Bm-iAANAT3 [2]; read-out: Ki,s, competitive vs. acetyl-CoA (varied), tryptamine fixed at 100 μM): 0.22 ± 0.02 µM
inhibition pattern vs. tryptamine (Bm-iAANAT3 [2]): noncompetitive
Molecule: CCCCCCCC/C=C\CCCCCCCC(=O)SCCNC(=O)CCNC(=O)[C@H](O)C(C)(C)COP(=O)(O)OP(=O)(O)OC[C@H]1O[C@@H](n2cnc3c(N)ncnc32)[C@H](O)[C@@H]1OP(=O)(O)O [oleoyl-CoA]

kcat (Bm-iAANAT3 [1]; [8]): 0.36 ± 0.005 s⁻¹
Molecule: CCCCCCCC(=O)SCCNC(=O)CCNC(=O)[C@H](O)C(C)(C)COP(=O)(O)OP(=O)(O)OC[C@H]1O[C@@H](n2cnc3c(N)ncnc32)[C@H](O)[C@@H]1OP(=O)(O)O [octanoyl-CoA]

Ki (Bm-iAANAT3 [2]; Ki,i, uncompetitive vs. acetyl-CoA (varied), tryptamine fixed at 100 μM): 230 ± 10 µM
Ki (Bm-iAANAT3 [2]; Ki,s, competitive vs. tryptamine (varied), acetyl-CoA fixed at 100 μM): 90 ± 10 µM
inhibition pattern vs. acetyl-CoA (Bm-iAANAT3 [2]): uncompetitive
inhibition pattern vs. tryptamine (Bm-iAANAT3 [2]): competitive
Molecule: OCCc1ccc(O)cc1 [tyrosol]

kcat (Bm-iAANAT3 [1]; [9]): 5.3 ± 0.07 s⁻¹
Km (Bm-iAANAT3 [1]; [10]): 0.14 ± 0.0086 mM
Molecule: NC[C@H](O)c1ccc(O)c(O)c1 [Norepinephrine]

Molecule: OCCc1c[nH]c2ccccc12 [tryptophol]
Kd (Bm-iAANAT3 [3]; [11]): 230 ± 12 µM
Kd (Bm-iAANAT3 [3]; in the presence of acetyl-CoA): 50 ± 2 µM

Molecule: CC(C)(COP(=O)(O)OP(=O)(O)OC[C@H]1O[C@@H](n2cnc3c(N)ncnc32)[C@H](O)[C@@H]1OP(=O)(O)O)[C@@H](O)C(=O)NCCC(=O)NCCS [CoA-SH]
Kd (Bm-iAANAT3 [3]; [11]): 30 ± 1 µM

Molecule: CCCC(=O)SCCNC(=O)CCNC(=O)[C@H](O)C(C)(C)COP(=O)(O)OP(=O)(O)OC[C@H]1O[C@@H](n2cnc3c(N)ncnc32)[C@H](O)[C@@H]1OP(=O)(O)O [Butyryl, buytryl-CoA]
kcat (Bm-iAANAT3 [1]; [8]): 4.0 ± 0.04 s⁻¹

kcat (Bm-iAANAT3 [1]; [8]): 13 ± 1.5 s⁻¹
fold lower (kcat/Km) than (kcat/Km) of decanoyl-CoA (Bm-iAANAT3 [1]; acyl-CoA substrates, 8.0 mM tryptamine): ~ 6 fold
substrate activity as acyl-CoA donor (Bm-iAANAT3 [4]): is a substrate
Molecule: CC(C)(COP(=O)(O)OP(=O)(O)OC[C@H]1O[C@@H](n2cnc3c(N)ncnc32)[C@H](O)[C@@H]1OP(=O)(O)O)[C@@H](O)C(=O)NCCC(=O)NCCSC(=O)CC(=O)O [malonyl-CoA]

Molecule: NCCc1c[nH]c2ccccc12 [Tryptamine]
fold increase in Km, E27A mutant vs wild-type [5]: 100 fold
Kd (Bm-iAANAT3 [3]; [11]): 220 ± 8 µM

B1: E27A mutant of Bm-iAANAT3 (Bombyx mori; E27A) (protein)
chain: MADFVVVMPSMKDAVIQHLRDSFFADAPLNKAVGLCERGQPHAALERLCLATMTDGLSIAAMDGDKVLGVALNGILRHGDIEQSIEKIKQSTDEKFNKIFNILYTVSRDLNLFNTFEVDLIMECRIISVHENARGRGLAKELMKRSIDLARDNEFKLFKVDATGAFSQRICRSLSLEELKSVRYDEYCDESGTPIFRVPPPDHALCVMILKLP
Km [6]: 20 ± 2.2 µM
kcat [6]: 4.0 ± 0.09 × 10^−2 s^−1
Km [7]: 9400 ± 990 µM
kcat [7]: 8.0 ± 0.3 × 10 s^−1
